Results published in ChEMBL document CHEMBL3044653, “Synthesis and herbicidal activity of 2-(substituted phenoxyacetoxy)alkyl-5,5-dimethyl-1,3,2-dioxaphosphinan-2-one” (J Agric Food Chem, 2012).

What was measured:
Triticum aestivum = assay: Toxicity in Triticum aestivum (wheat) plant assessed as inhibition at 150 g/hectare; format: organism-based; conditions: in vivo
Outline: (§1)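 For crop selectivity, conventional crop varieties were planted in 12 cm diameter plots and given a postemergence treatment at 150 g ai/ha. Injury was scored as percent inhibition, with 0–10% classed as safe to the crop.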

Brassica napus = assay: Toxicity in Brassica napus (oilseed rape) assessed as inhibition at 150 g/hectare; format: functional; outline: as §1
Gossypium hirsutum = assay: Toxicity in Gossypium hirsutum (cotton) plant assessed as inhibition at 150 g/hectare; format: organism-based; conditions: in vivo; outline: as §1
Glycine max = assay: Toxicity in Glycine max (soybean) plant assessed as inhibition at 150 g/hectare; format: organism-based; conditions: in vivo; outline: as §1
Zea mays = assay: Toxicity in Zea mays (maize) plant assessed as inhibition at 150 g/hectare; format: organism-based; conditions: in vivo; outline: as §1
Oryza sativa = assay: Toxicity in Oryza sativa (rice) plant assessed as inhibition at 150 g/hectare; format: organism-based; conditions: in vivo; outline: as §1
Eclipta prostrata [1] = assay: Post-emergence herbicidal activity against Eclipta prostrata assessed as inhibition at 75 g/hectare treated at two-leaf stage by green house assay; format: functional
Outline: (§2)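 Greenhouse postemergence spray of diluted formulation solutions onto broadleaf weeds at the two-leaf stage. Primary screen at 150 g ai/ha, with selected compounds retested at 75 and 37.5 g ai/ha. Abutilon was tested at 150 g ai/ha only. Read-out is percent herbicidal damage relative to an untreated control.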

Eclipta prostrata [2] = assay: Post-emergence herbicidal activity against Eclipta prostrata assessed as inhibition at 37.5 g/hectare treated at two-leaf stage by green house assay; format: functional; outline: as §2
Amaranthus retroflexus [3] = assay: Post-emergence herbicidal activity against Amaranthus retroflexus assessed as inhibition at 37.5 g/hectare treated at two-leaf stage by green house assay; format: functional; outline: as §2
Amaranthus retroflexus [4] = assay: Post-emergence herbicidal activity against Amaranthus retroflexus assessed as inhibition at 75 g/hectare treated at two-leaf stage by green house assay; format: functional; outline: as §2
Brassica juncea [5] = assay: Post-emergence herbicidal activity against Brassica juncea assessed as inhibition at 75 g/hectare treated at two-leaf stage by green house assay; format: functional; outline: as §2
Brassica juncea [6] = assay: Post-emergence herbicidal activity against Brassica juncea assessed as inhibition at 37.5 g/hectare treated at two-leaf stage by green house assay; format: functional; outline: as §2
Digitaria sanguinalis [7] = assay: Post-emergence herbicidal activity against Digitaria sanguinalis (hairy crabgrass) assessed as inhibition at 75 g/hectare treated at one-leaf stage by green house assay; format: functional
Outline: (§3)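 Monocot weeds were sprayed postemergence in the greenhouse at the one-leaf stage with diluted formulation solutions. Primary dose was 150 g ai/ha, with follow-up doses of 75 and 37.5 g ai/ha for selected compounds. Activity is scored as percent herbicidal damage compared with an untreated control.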

Digitaria sanguinalis [8] = assay: Post-emergence herbicidal activity against Digitaria sanguinalis (hairy crabgrass) assessed as inhibition at 37.5 g/hectare treated at one-leaf stage by green house assay; format: functional; outline: as §3
Setaria viridis [9] = assay: Post-emergence herbicidal activity against Setaria viridis (green foxtail) assessed as inhibition at 75 g/hectare treated at one-leaf stage by green house assay; format: functional; outline: as §3
Setaria viridis [10] = assay: Post-emergence herbicidal activity against Setaria viridis (green foxtail) assessed as inhibition at 37.5 g/hectare treated at one-leaf stage by green house assay; format: functional; outline: as §3
Echinochloa crus-galli [11] = assay: Post-emergence herbicidal activity against Echinochloa crus-galli (barnyard grass) assessed as inhibition at 75 g/hectare treated at one-leaf stage by green house assay; format: functional; outline: as §3
Echinochloa crus-galli [12] = assay: Post-emergence herbicidal activity against Echinochloa crus-galli (barnyard grass) assessed as inhibition at 37.5 g/hectare treated at one-leaf stage by green house assay; format: functional; outline: as §3
Eclipta prostrata [13] = assay: Post-emergence herbicidal activity against Eclipta prostrata assessed as inhibition at 150 g/hectare treated at two-leaf stage by green house assay; format: functional; outline: as §2
Amaranthus retroflexus [14] = assay: Post-emergence herbicidal activity against Amaranthus retroflexus assessed as inhibition at 150 g/hectare treated at two-leaf stage by green house assay; format: functional; outline: as §2
Brassica juncea [15] = assay: Post-emergence herbicidal activity against Brassica juncea assessed as inhibition at 150 g/hectare treated at two-leaf stage by green house assay; format: functional; outline: as §2
Abutilon theophrasti = assay: Post-emergence herbicidal activity against Abutilon theophrasti (velvetleaf) assessed as inhibition at 150 g/hectare treated at two-leaf stage by green house assay; format: functional; outline: as §2
Digitaria sanguinalis [16] = assay: Post-emergence herbicidal activity against Digitaria sanguinalis (hairy crabgrass) assessed as inhibition at 150 g/hectare treated at one-leaf stage by green house assay; format: functional; outline: as §3
Echinochloa crus-galli [17] = assay: Post-emergence herbicidal activity against Echinochloa crus-galli (barnyard grass) assessed as inhibition at 150 g/hectare treated at one-leaf stage by green house assay; format: functional; outline: as §3
Setaria viridis [18] = assay: Post-emergence herbicidal activity against Setaria viridis (green foxtail) assessed as inhibition at 150 g/hectare treated at one-leaf stage by green house assay; format: functional; outline: as §3
Brassica juncea [19] = assay: Post-emergence herbicidal activity against Brassica juncea assessed as inhibition at 75 g/hectare by green house assay; format: functional
Chenopodium album [20] = assay: Post-emergence herbicidal activity against Chenopodium album assessed as inhibition at 75 g/hectare by green house assay; format: functional
Pontederia vaginalis [21] = assay: Post-emergence herbicidal activity against Monochoria vaginalis assessed as inhibition at 75 g/hectare by green house assay; format: functional
Ammannia baccifera [22] = assay: Post-emergence herbicidal activity against Ammannia baccifera assessed as inhibition at 75 g/hectare by green house assay; format: functional
Radish [23] = assay: Post-emergence herbicidal activity against Raphanus sativus (radish) assessed as inhibition at 75 g/hectare by green house assay; format: functional
Ipomoea nil [24] = assay: Post-emergence herbicidal activity against Ipomoea nil (Japanese morning glory) assessed as inhibition at 75 g/hectare by green house assay; format: functional
[25] = test system: Brassica rapa subsp. chinensis; assay: Post-emergence herbicidal activity against Brassica rapa subsp. chinensis assessed as inhibition at 75 g/hectare by green house assay; format: functional
Amaranthus retroflexus [26] = assay: Post-emergence herbicidal activity against Amaranthus retroflexus assessed as inhibition at 75 g/hectare by green house assay; format: functional
Brassica juncea [27] = assay: Post-emergence herbicidal activity against Brassica juncea assessed as inhibition at 150 g/hectare by green house assay; format: functional
Chenopodium album [28] = assay: Post-emergence herbicidal activity against Chenopodium album assessed as inhibition at 150 g/hectare by green house assay; format: functional
Pontederia vaginalis [29] = assay: Post-emergence herbicidal activity against Monochoria vaginalis assessed as inhibition at 150 g/hectare by green house assay; format: functional
Ammannia baccifera [30] = assay: Post-emergence herbicidal activity against Ammannia baccifera assessed as inhibition at 150 g/hectare by green house assay; format: functional
Radish [31] = assay: Post-emergence herbicidal activity against Raphanus sativus (radish) assessed as inhibition at 150 g/hectare by green house assay; format: functional
Ipomoea nil [32] = assay: Post-emergence herbicidal activity against Ipomoea nil (Japanese morning glory) assessed as inhibition at 150 g/hectare by green house assay; format: functional
Amaranthus retroflexus [33] = assay: Post-emergence herbicidal activity against Amaranthus retroflexus assessed as inhibition at 150 g/hectare by green house assay; format: functional
[34] = test system: Brassica rapa subsp. chinensis; assay: Post-emergence herbicidal activity against Brassica rapa subsp. chinensis assessed as inhibition at 150 g/hectare by green house assay; format: functional

CC1(C)COP(=O)(C(OC(=O)COc2ccc(Cl)cc2Cl)c2ccccc2)OC1 (stereo unspecified)
inhibition (INH) (Triticum aestivum): 10%
inhibition at 150 g/ha (Brassica napus): 40%
inhibition (INH) (Gossypium hirsutum): 40%
inhibition (INH) (Glycine max): 30%
inhibition (INH) (Zea mays): 0%
inhibition (INH) (Oryza sativa): 10%
inhibition at 75 g/ha (Eclipta prostrata [1]): 55%
inhibition at 37.5 g/ha (Eclipta prostrata [2]): 50%
inhibition at 37.5 g/ha (Amaranthus retroflexus [3]): 50%
inhibition at 75 g/ha (Amaranthus retroflexus [4]): 80%
inhibition at 75 g/ha (Brassica juncea [5]): 95%
inhibition at 37.5 g/ha (Brassica juncea [6]): 90%
inhibition at 75 g/ha (Digitaria sanguinalis [7]): 0%
inhibition at 37.5 g/ha (Digitaria sanguinalis [8]): 0%
inhibition at 75 g/ha (Setaria viridis [9]): 0%
inhibition at 37.5 g/ha (Setaria viridis [10]): 0%
inhibition at 75 g/ha (Echinochloa crus-galli [11]): 0%
inhibition at 37.5 g/ha (Echinochloa crus-galli [12]): 0%
inhibition at 150 g/ha (Eclipta prostrata [13]): 80%
inhibition at 150 g/ha (Amaranthus retroflexus [14]): 90%
inhibition at 150 g/ha (Brassica juncea [15]): 100%
inhibition at 150 g/ha (Abutilon theophrasti): 98%
inhibition at 150 g/ha (Digitaria sanguinalis [16]): 0%
inhibition at 150 g/ha (Echinochloa crus-galli [17]): 0%
inhibition at 150 g/ha (Setaria viridis [18]): 0%

CC(C)C(OC(=O)COc1ccc(Cl)cc1Cl)P1(=O)OCC(C)(C)CO1 (stereo unspecified)
inhibition (INH) (Triticum aestivum): 10%
inhibition at 150 g/ha (Brassica napus): 50%
inhibition (INH) (Gossypium hirsutum): 20%
inhibition (INH) (Glycine max): 30%
inhibition (INH) (Zea mays): 0%
inhibition (INH) (Oryza sativa): 20%
inhibition at 75 g/ha (Eclipta prostrata [1]): 35%
inhibition at 37.5 g/ha (Eclipta prostrata [2]): 30%
inhibition at 37.5 g/ha (Amaranthus retroflexus [3]): 30%
inhibition at 75 g/ha (Amaranthus retroflexus [4]): 80%
inhibition at 75 g/ha (Brassica juncea [5]): 100%
inhibition at 37.5 g/ha (Brassica juncea [6]): 90%
inhibition at 75 g/ha (Digitaria sanguinalis [7]): 0%
inhibition at 37.5 g/ha (Digitaria sanguinalis [8]): 0%
inhibition at 75 g/ha (Setaria viridis [9]): 0%
inhibition at 37.5 g/ha (Setaria viridis [10]): 0%
inhibition at 75 g/ha (Echinochloa crus-galli [11]): 0%
inhibition at 37.5 g/ha (Echinochloa crus-galli [12]): 0%
inhibition at 150 g/ha (Eclipta prostrata [13]): 75%
inhibition at 150 g/ha (Amaranthus retroflexus [14]): 85%
inhibition at 150 g/ha (Brassica juncea [15]): 100%
inhibition at 150 g/ha (Abutilon theophrasti): 95%
inhibition at 150 g/ha (Digitaria sanguinalis [16]): 0%
inhibition at 150 g/ha (Echinochloa crus-galli [17]): 0%
inhibition at 150 g/ha (Setaria viridis [18]): 0%

Cc1cc(Cl)ccc1OCC(=O)OC(C)P1(=O)OCC(C)(C)CO1 (stereo unspecified)
inhibition (INH) (Triticum aestivum): 0%
inhibition at 150 g/ha (Brassica napus): 40%
inhibition (INH) (Gossypium hirsutum): 20%
inhibition (INH) (Glycine max): 20%
inhibition (INH) (Zea mays): 0%
inhibition (INH) (Oryza sativa): 10%
inhibition at 75 g/ha (Brassica juncea [19]): 100%
inhibition at 75 g/ha (Chenopodium album [20]): 70%
inhibition at 75 g/ha (Pontederia vaginalis [21]): 100%
inhibition at 75 g/ha (Ammannia baccifera [22]): 100%
inhibition at 75 g/ha (Radish [23]): 80%
inhibition at 75 g/ha (Ipomoea nil [24]): 100%
inhibition at 75 g/ha [25]: 70%
inhibition at 75 g/ha (Amaranthus retroflexus [26]): 100%
inhibition at 150 g/ha (Brassica juncea [27]): 100%
inhibition at 150 g/ha (Chenopodium album [28]): 75%
inhibition at 150 g/ha (Pontederia vaginalis [29]): 100%
inhibition at 150 g/ha (Ammannia baccifera [30]): 100%
inhibition at 150 g/ha (Radish [31]): 80%
inhibition at 150 g/ha (Ipomoea nil [32]): 100%
inhibition at 150 g/ha (Amaranthus retroflexus [33]): 100%
inhibition at 150 g/ha [34]: 80%
inhibition at 75 g/ha (Eclipta prostrata [1]): 85%
inhibition at 37.5 g/ha (Eclipta prostrata [2]): 80%
inhibition at 37.5 g/ha (Amaranthus retroflexus [3]): 80%
inhibition at 75 g/ha (Amaranthus retroflexus [4]): 100%
inhibition at 75 g/ha (Brassica juncea [5]): 100%
inhibition at 37.5 g/ha (Brassica juncea [6]): 80%
inhibition at 75 g/ha (Digitaria sanguinalis [7]): 0%
inhibition at 37.5 g/ha (Digitaria sanguinalis [8]): 0%
inhibition at 75 g/ha (Setaria viridis [9]): 0%
inhibition at 37.5 g/ha (Setaria viridis [10]): 0%
inhibition at 75 g/ha (Echinochloa crus-galli [11]): 0%
inhibition at 37.5 g/ha (Echinochloa crus-galli [12]): 0%
inhibition at 150 g/ha (Eclipta prostrata [13]): 90%
inhibition at 150 g/ha (Amaranthus retroflexus [14]): 100%
inhibition at 150 g/ha (Brassica juncea [15]): 100%
inhibition at 150 g/ha (Abutilon theophrasti): 100%
inhibition at 150 g/ha (Digitaria sanguinalis [16]): 0%
inhibition at 150 g/ha (Echinochloa crus-galli [17]): 30%
inhibition at 150 g/ha (Setaria viridis [18]): 0%
